From ChEMBL document CHEMBL1147096, “Activities of DL-alpha-difluoromethylarginine and polyamine analogues against Cryptosporidium parvum infection in a T-cell receptor alpha-deficient mouse model” (2007) come the findings set out here.

Test [1] has as its system Cryptosporidium parvum. Kind of test: Effect on infection of HCT8 cells by Cryptosporidium parvum […] isolated from mouse treated with 134 mg/kg/day for 7 days assessed as viability of […]. The test is classed as functional, organism-based. An outline of the steps:
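Oocysts were recovered from TCR-α-deficient mice that had been infected, then treated with 134 mg/kg once daily for 7 days. Viability was judged by whether the oocysts could establish infection in an HCT-8 cell monolayer in vitro.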

The subject of test [2] is Cryptosporidium parvum. The test is described as follows: Anticryptosporidial activity against Cryptosporidium parvum infected TCR alpha deficient-mouse assessed as prevention of oocyst shedding at 20 mg/kg/day after 7 days. The format is functional. An outline of the steps: (§1)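 Seven-day-old TCR-α-deficient mice were gavaged with 2 × 10^4 oocysts, and infection was confirmed in feces one week later. Treatment ran for 7 days: 20 or 134 mg/kg once daily, or 16 mg/kg twice daily. Controls received PBS. Seven days after treatment, fecal smears were stained with carbol fuchsin and scored for oocysts (×400). Ileal and cecal H&E sections were scored 0–2. Shedding was compared by Fisher's exact test.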

Test [3] concerns Cryptosporidium parvum. Kind of test: Prevention of Cryptosporidium parvum infection in TCR alpha deficient-mouse pretreated with 50 mg/kg/day, po for 2 days prior to oocyst infection and continued for 5 days. The format is functional, organism-based. An outline of the steps: (§2)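 Suckling TCR-α-deficient mice (6–8 per group) were treated once daily for 2 days, challenged with 2 × 10^4 oocysts, and treated for 5 more days at the same dose (20 or 50 mg/kg). Controls received PBS. Fecal oocyst shedding was checked 10 days after treatment by carbol fuchsin smear. Ileal and cecal H&E sections were scored 0–2 and analyzed by Fisher's exact test and ANOVA.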

Test [4] relates to Cryptosporidium parvum. The test is described as follows: Anticryptosporidial activity against Cryptosporidium parvum infected TCR alpha deficient-mouse assessed as prevention of oocyst shedding at 134 mg/kg/day after 7 days. The format is functional. An outline of the steps:
as §1

The test system of test [5] is Mus musculus. The test is described as follows: Activity of intestinal epithelial SSAT in Swiss-Webster mouse at 0.2 mg, ip after 48 hrs. The format is functional. An outline of the steps: (§3)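 Intestinal homogenates came from Swiss-Webster mice given CGC-11157 once daily (20 mg/kg p.o. or 2 mg/kg i.p.) and killed at 48, 72 or 96 h. SSAT was measured as [1-14C]acetyl-CoA incorporation into monoacetylspermine in Bicine (pH 8.0), with 16.5 μM labeled plus 1 mM acetyl-CoA, 2 mM spermine and 100 μg protein, 60 min at 37°C. Products were bound on cellulose phosphate discs and counted. Results are in nmol/min/mg protein ± SD.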

The subject of test [6] is Mus musculus. Kind of test: Activity of intestinal epithelial SSAT in Swiss-Webster mouse at […], ip after 72 hrs. The format is functional. An outline of the steps: as §3
The test system of test [7] is Mus musculus. The test is described as follows: Activity of intestinal epithelial SSAT in Swiss-Webster mouse at […], ip after 96 hrs. The format is functional. An outline of the steps: as §3
For test [8], the system named is Mus musculus. The test is described as follows: Activity of intestinal epithelial ODC in Swiss-Webster mouse at 0.2 mg, ip after 48 hrs. The test is classed as functional. An outline of the steps: (§4)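 Swiss-Webster mice were dosed with CGC-11157 once daily at 20 mg/kg p.o. by feeding needle or 2 mg/kg i.p. They were killed at 48, 72 or 96 h. Intestines were washed in PBS (pH 6.7) and homogenized on ice in 40 mM Tris-HCl (pH 6.7). ODC was measured as 14CO2 trapped from L-[14C]ornithine in 0.2 M acetate (pH 6.5), 60 μM pyridoxal phosphate, 3 mg/ml BSA and 125 μg protein, 30 min at 37°C. Results are in nmol/min/mg protein ± SD.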

Test [9] relates to Mus musculus. Kind of test: Activity of intestinal epithelial ODC in Swiss-Webster mouse at 0.2 mg, ip after 72 hrs. The format is functional. An outline of the steps: as §4
Test [10] concerns Mus musculus. Kind of test: Activity of intestinal epithelial ODC in Swiss-Webster mouse at […], ip after 96 hrs. The test is classed as functional. An outline of the steps:
as §4

Test [11] has as its system Mus musculus. The test is described as follows: Ratio of intestinal epithelial ODC activity to SSAT activity in Swiss-Webster mouse at 0.2 mg, ip after 48 hrs. The format is functional. An outline of the steps:
(§5)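 The ratio was calculated from ODC (14CO2 release from [14C]ornithine) and SSAT (acetylation of spermine by [14C]acetyl-CoA) specific activities. Both were measured in intestinal homogenates from Swiss-Webster mice dosed once daily with CGC-11157 p.o. or i.p. and sampled at 48, 72 or 96 h.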

Test [12] deals with Mus musculus. Kind of test: Ratio of intestinal epithelial ODC activity to SSAT activity in Swiss-Webster mouse at 0.2 mg, ip after 72 hrs. The format is functional. An outline of the steps:
as §5

The subject of test [13] is Mus musculus. The test is described as follows: Ratio of intestinal epithelial ODC activity to SSAT activity in Swiss-Webster mouse at 0.2 mg, ip after 96 hrs. The format is functional. An outline of the steps: as §5
The subject of test [14] is Mus musculus. Kind of test: Ratio of intestinal epithelial ODC activity to SSAT activity in Swiss-Webster mouse at 2 mg, po after 48 hrs. The test is classed as functional. An outline of the steps: as §5
The test system of test [15] is Mus musculus. Kind of test: Ratio of intestinal epithelial ODC activity to SSAT activity in Swiss-Webster mouse at 2 mg, po after 72 hrs. The test is classed as functional. An outline of the steps:
as §5

Test [16] relates to Mus musculus. The test is described as follows: Ratio of intestinal epithelial ODC activity to SSAT activity in Swiss-Webster mouse at 2 mg, po after 96 hrs. The format is functional. An outline of the steps: as §5
Test [17] concerns Cryptosporidium parvum. The test is described as follows: Prevention of Cryptosporidium parvum infection in TCR alpha deficient-mouse pretreated with 20 mg/kgday, po for 2 days prior to oocyst infection and continued for 5 days. The following applies: dose 20 mg/kg. The format is functional. An outline of the steps: as §2
Test [18] deals with Cryptosporidium parvum. The test is described as follows: Anticryptosporidial activity against Cryptosporidium parvum infected TCR alpha deficient-mouse assessed as prevention of oocyst shedding at 16 mg/kg twice a day after 7 days. The test is classed as functional. An outline of the steps: as §1

Active and inactive are the calls of the source. The rule behind the calls is not given here.

For `CCNCCCCNCCCCNCCCCNCCCCNC/C=C/CNCCCCNCCCCNCCCCNCCCCNCC`, the outcome in [1] was inactive.
In the case of `NCCCC(N)(C(=O)O)C(F)F` (racemic) [EFLORNITHINE], the Activity in test [2] was determined as 33%.
Consider `CCNCCCNC/C=C\CNCCCNCC`, for which the outcome in test [3] was Active. In test [4], the Activity result is “Toxic”.
With `CCNCCCCNCCCCNCCCCNC/C=C\CNCCCCNCCCCNCCCCNCC`, the Activity in test [5] is 0.081 nmol/mg/min; in [6], 0.034 nmol/mg/min; in [7], 0.04 nmol/mg/min; in test [8] it was 0.079 nmol/mg/min; in [9], 0.034 nmol/mg/min; in test [10], 0.16 nmol/mg/min. For the same compound, the Activity in test [17], in test [2] and in [18] was 50% throughout. The Ratio in test [11] is on record as 0.97; in test [12], 1; in [13], 4; in test [14] it was 0.99; in [15] it was 1.55; in test [16], 2.9.
